Measurements from ChEMBL document CHEMBL1125414, “A novel class of calcium-entry blockers: the 1[[4-(aminoalkoxy)phenyl]sulfonyl]indolizines” (J Med Chem, 1992).
pIC50: −log10 of the molar value.

Experiments:
Rattus norvegicus = species: Rattus norvegicus; experiment: Molar concentration required to block [Ca2+] induced contraction of K+ depolarized rat aorta by 50%; assay type: functional
Method in brief: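 Spiral strips of thoracic aorta from male Wistar rats in modified Krebs solution, 95% O2/5% CO2, 37 °C, depolarized preparation. pD2 taken as negative log molar antagonist concentration reducing maximal contraction by 50%.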

[1] = Displacement of [3H]nitrendipine binding to L-type calcium channel of Guinea pig cerebral cortex membranes; assay type: tissue-based, Cavia porcellus

pIC50 (Rattus norvegicus) | pIC50 [1] | SMILES
7.18 | 7.37 | CC(C)(C)NCCCOc1ccc(S(=O)(=O)c2c(C3CC3)cn3ccccc23)cc1
7.14 | 7.48 | CCCCN(CCCC)CCOc1ccc(S(=O)(=O)c2c(CC)cn3ccccc23)cc1
6.55 | 7.66 | CCCCc1cn2ccccc2c1S(=O)(=O)c1ccc(OCCCN(CCCC)CCCC)cc1
7.69 | 8.89 | CCCCN(CCCC)CCCCOc1ccc(S(=O)(=O)c2c(C(C)C)cn3ccccc23)cc1
5.79 | 6.81 | CCCCN(CCCC)CCCOc1ccc(S(=O)(=O)c2c(-c3ccccc3)cn3ccccc23)cc1
7.09 | 8.40 | CC(C)c1cn2ccccc2c1S(=O)(=O)c1ccc(OCCCNCCc2ccccc2)cc1
7.05 | 9.05 | CCCCCN(CCCCC)CCCOc1ccc(S(=O)(=O)c2c(C(C)C)cn3ccccc23)cc1
7.67 | 8.68 | CCCCN(CCCC)CCCOc1ccc(S(=O)(=O)c2c(C(C)C)cn3ccccc23)cc1
6.52 | 7.23 | COc1ccc([C@@H]2Sc3ccccc3N(CCN(C)C)C(=O)[C@@H]2OC(C)=O)cc1 [DILTIAZEM]
7.96 | 8.60 | CCCCN(CCCC)CCCOc1ccc(S(=O)(=O)c2c(C3CC3)cn3ccccc23)cc1
8.65 | 9.22 | COc1cc(CCN(C)CCCOc2ccc(S(=O)(=O)c3c(C(C)C)cn4ccccc34)cc2)cc(OC)c1OC
6.38 | 6.89 | CCc1cn2ccccc2c1S(=O)(=O)c1ccc(OCCCNC(C)(C)C)cc1
8.67 | 9.72 | COc1cc(CCN(C)CCCOc2ccc(S(=O)(=O)c3c(C(C)C)cn4ccccc34)cc2)cc(OC)c1
7.09 | 8.18 | CC(C)c1cn2ccccc2c1S(=O)(=O)c1ccc(OCCCN2CCC(c3ccccc3)CC2)cc1
6.35 | 7.05 | CC(C)(C)NCCCOc1ccc(S(=O)(=O)c2c(C(C)(C)C)cn3ccccc23)cc1
6.41 | 6.70 | CC(C)c1cn2ccccc2c1S(=O)(=O)c1ccc(OCCCN(C)C)cc1
8.25 | 9.21 | COc1ccc(CCN(C)CCCOc2ccc(S(=O)(=O)c3c(C(C)C)cn4ccccc34)cc2)cc1OC [FANTOFARONE]
7.20 | 8.20 | CCCCCN(CCCCC)CCCOc1ccc(S(=O)(=O)c2c(CC)cn3ccccc23)cc1
7.64 | 8.35 | CC(C)c1cn2ccccc2c1S(=O)(=O)c1ccc(OCCCNCc2ccccc2)cc1
6.99 |  | CCCN(CCC)CCCOc1ccc(S(=O)(=O)c2c(C(C)C)cn3ccccc23)cc1
7.87 |  | CCc1cn2ccccc2c1S(=O)(=O)c1ccc(OCCCN(C)CCc2ccc(OC)c(OC)c2)cc1
7.89 | 8.92 | COc1ccc(CNCCCOc2ccc(S(=O)(=O)c3c(C(C)C)cn4ccccc34)cc2)cc1OC
8.10 | 8.59 | COc1cccc(CCN(C)CCCOc2ccc(S(=O)(=O)c3c(C(C)C)cn4ccccc34)cc2)c1
7.01 | 7.70 | CCCCN(CCCC)CCCCCOc1ccc(S(=O)(=O)c2c(CC)cn3ccccc23)cc1
8.50 | 9.21 | COc1ccc(CN(C)CCCOc2ccc(S(=O)(=O)c3c(C(C)C)cn4ccccc34)cc2)cc1OC
8.41 | 9.13 | COc1ccc(CCN(C)CCCOc2ccc(S(=O)(=O)c3c(C4CC4)cn4ccccc34)cc2)cc1OC

pIC50 (Rattus norvegicus) | pIC50 [1] | SMILES
7.28 | 8.02 | CCCCN(CCCC)CCCOc1ccc(S(=O)(=O)c2c(C(C)(C)C)cn3ccccc23)cc1
5.47 |  | CCN(CC)CCCOc1ccc(S(=O)(=O)c2c(C)cn3ccccc23)cc1
7.67 | 8.64 | COc1ccc(CCN(C)CCCCOc2ccc(S(=O)(=O)c3c(C(C)C)cn4ccccc34)cc2)cc1OC
7.84 | 8.35 | COc1ccc(CN(C)CCCCOc2ccc(S(=O)(=O)c3c(C(C)C)cn4ccccc34)cc2)cc1OC
6.69 | 7.85 | CC(C)c1cn2ccccc2c1S(=O)(=O)c1ccc(OCCCN2CCN(c3ccccc3)CC2)cc1
8.30 | 8.74 | COc1ccc(CCNCCCOc2ccc(S(=O)(=O)c3c(C(C)C)cn4ccccc34)cc2)cc1OC
6.24 | 6.89 | CCCCc1cn2ccccc2c1S(=O)(=O)c1ccc(OCCCN(CCC)CCC)cc1
4.52 | 8.19 | CCCCCCCCN(CCCCCCCC)CCCOc1ccc(S(=O)(=O)c2c(C(C)C)cn3ccccc23)cc1
6.79 | 7.16 | CCCCN(CCCC)CCCOc1ccc(S(=O)(=O)c2c(C)cn3ccccc23)cc1
8.63 | 9.28 | COc1cc(CCNCCCOc2ccc(S(=O)(=O)c3c(C(C)C)cn4ccccc34)cc2)cc(OC)c1
6.45 | 6.56 | CCc1cn2ccccc2c1S(=O)(=O)c1ccc(OCCCN2CCCCC2)cc1
6.40 | 6.42 | COc1ccc(NCCCOc2ccc(S(=O)(=O)c3c(C(C)C)cn4ccccc34)cc2)cc1OC
8.33 | 8.72 | COc1ccc(CN(C)CCCOc2ccc(S(=O)(=O)c3c(C4CC4)cn4ccccc34)cc2)cc1OC
6.64 | 7.29 | CCN(CC)CCCOc1ccc(S(=O)(=O)c2c(C(C)C)cn3ccccc23)cc1
7.73 | 9.08 | CCCCN(CCCOc1ccc(S(=O)(=O)c2c(C(C)C)cn3ccccc23)cc1)CCc1ccc(OC)c(OC)c1
7.33 | 7.42 | COc1ccc(CCN(C)CCCC(C#N)(c2ccc(OC)c(OC)c2)C(C)C)cc1OC (stereo unspecified)
7.96 | 8.34 | CCc1cn2ccccc2c1S(=O)(=O)c1ccc(OCCCNCCc2ccc(OC)c(OC)c2)cc1
5.39 | 6.95 | CCCCN(CCCC)CCCOc1ccc(S(=O)(=O)c2c(C3CCCCC3)cn3ccccc23)cc1
7.27 | 7.85 | CCCCN(CCCC)CCCOc1ccc(S(=O)(=O)c2c(CCC)cn3ccccc23)cc1
7.50 | 7.85 | CCCCN(CCCC)CCCOc1ccc(S(=O)(=O)c2c(CC)cn3ccccc23)cc1
7.38 | 7.76 | CC(C)c1cn2ccccc2c1S(=O)(=O)c1ccc(OCCCNC(C)(C)C)cc1
7.65 | 8.06 | COc1ccc(CCN(C)CCCOc2ccc(S(=O)(=O)c3c(C(C)C)cn4ccccc34)cc2)cc1
6.02 | 6.19 | CCCN(CCC)CCCOc1ccc(S(=O)(=O)c2c(C)cn3ccccc23)cc1
6.82 | 6.74 | CCCN(CCC)CCCOc1ccc(S(=O)(=O)c2c(CC)cn3ccccc23)cc1
7.48 | 8.34 | CCCCN(CCCC)CCCCOc1ccc(S(=O)(=O)c2c(CC)cn3ccccc23)cc1

SMILES | pIC50 (Rattus norvegicus) | pIC50 [1]
COC(=O)C1=C(C)NC(C)=C(C(=O)OC)C1c1ccccc1[N+](=O)[O-] [NIFEDIPINE] | 8.94 | 8.60
